The values below come from ChEMBL document CHEMBL1159388, “Steroidal glycosides from the rhizomes of Dioscorea spongiosa” (2003).

The structures appear in SMILES notation. Where a SMILES comes first, the peptide text is derived from it. Bridges are numbered along the chain shown (N, C = ends). [ ]: non-standard residue; d: D form. Asu = N[C@@H](CCCCCC(=O)O)C(=O)O

Common to all, as to assay type: functional
A short description of experiment [1]: Antiosteoporotic activity in mouse parietal bone assessed as inhibition of parathyroid hormone induced bone resorption by measuring 45Ca release at 200 uM by scintillation counting. Set-up: scale not given: the % may be the effect or the level left. The method in brief:
(§1)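 Mice aged 2 days received 45CaCl2 (2 μCi) subcutaneously; parietal bones were taken 2 days later and cultured on grids at the gas-liquid interface. Medium was Ham's F-12 with NaHCO3, 1.0 mM CaCl2 and 5% heat-inactivated horse serum, at 37 °C under 5% CO2. After 24 h preculture, bones were exposed to PTH (2×10^-9 M final) plus sample for 6 days, medium changed at day 3. Four bones per group.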

A short description of experiment [2]: Antiosteoporotic activity in mouse parietal bone assessed as inhibition of parathyroid hormone induced bone resorption by measuring 45Ca release at 20 uM by scintillation counting. The arrangement: scale not given: the % may be the effect or the level left. The gist of the method: as §1
Experiment [3] is described as follows: Antiosteoporotic activity in mouse parietal bone assessed as inhibition of parathyroid hormone induced bone resorption at 200 uM. The gist of the method:
as §1

A short description of experiment [4]: Antiosteoporotic activity in mouse parietal bone assessed as inhibition of parathyroid hormone induced bone resorption by measuring 45Ca release by scintillation counting. The arrangement: scale not given: the % may be the effect or the level left. The method in brief:
as §1

As for `C=C[C@@H](CCCCC)O[C@H]1O[C@H](CO[C@@H]2OC[C@H](O)[C@H](O)[C@H]2O)[C@@H](O)[C@H](O)[C@H]1O`, the Activity in experiment [1] is recorded as 20.7%; in experiment [2], 23.8%. Moreover, in experiment [3], the “inhibition (INH)” value came out at 61.6%.

For `CC(C)C[C@H](NC(=O)[C@H](CCCCN)NC(=O)CNC(=O)[C@H](CC(C)C)NC(=O)[C@@H](NC(=O)[C@@H]1CCCCCC(=O)N[C@@H](CO)C(=O)N[C@@H](CC(N)=O)C(=O)N[C@@H](CC(C)C)C(=O)N[C@@H](CO)C(=O)N[C@@H]([C@@H](C)O)C(=O)N1)C(C)C)C(=O)N[C@@H](CO)C(=O)N[C@@H](CCC(N)=O)C(=O)N[C@@H](CCC(=O)O)C(=O)N[C@@H](CC(C)C)C(=O)N[C@@H](Cc1cnc[nH]1)C(=O)N[C@@H](CCCCN)C(=O)N[C@@H](CC(C)C)C(=O)N[C@@H](CCC(N)=O)C(=O)N[C@H](C(=O)N[C@@H](Cc1ccc(O)cc1)C(=O)N1CCC[C@H]1C(=O)N[C@@H](CCCNC(=N)N)C(=O)N[C@H](C(=O)N[C@@H](CC(=O)O)C(=O)N[C@H](C(=O)NCC(=O)N[C@@H](C)C(=O)NCC(=O)N[C@H](C(=O)N1CCC[C@H]1C(N)=O)[C@@H](C)O)C(C)C)[C@@H](C)O)[C@@H](C)O` [ELCITONIN] (SNLST[Asu]VLGKLSQELHKLQTYPRTDVGAGTP-NH2; lactam N-6), the Activity in experiment [4] came out at 18.4%.

As to `CC(=O)[C@H]1[C@@H](OC(=O)CCC(C)CO[C@@H]2O[C@H](CO)[C@@H](O)[C@H](O)[C@H]2O)C[C@H]2[C@@H]3CC=C4C[C@@H](O[C@@H]5O[C@H](CO)[C@@H](O[C@@H]6O[C@@H](C)[C@H](O)[C@@H](O)[C@H]6O)[C@H](O)[C@H]5O[C@@H]5O[C@@H](C)[C@H](O)[C@@H](O)[C@H]5O)CC[C@]4(C)[C@H]3CC[C@@]21C` (stereo partly drawn) [HYPOGLAUCIN G], the Activity in experiment [1] came to 19.2%; in experiment [2], 22.8%. In addition, the “inhibition (INH)” value in experiment [3] was determined as 66.7%.

`CO[C@]1(CC[C@@H](C)CO[C@@H]2O[C@H](CO)[C@@H](O)[C@H](O)[C@H]2O)O[C@H]2C[C@H]3[C@@H]4CC=C5C[C@@H](O[C@@H]6O[C@H](CO)[C@@H](O[C@@H]7O[C@@H](C)[C@H](O)[C@@H](O)[C@H]7O)[C@H](O)[C@H]6O[C@@H]6O[C@@H](C)[C@H](O)[C@@H](O)[C@H]6O)CC[C@]5(C)[C@H]4CC[C@]3(C)[C@H]2[C@@H]1C` [METHYLPROTODIOSCIN]: the figures for the Activity in experiment [1] and in experiment [2] were 17.4% and 24.9%, respectively. For the same molecule, the “inhibition (INH)” value in experiment [3] was 89.9%.

Turning to `CC(C)CC[C@H](O)[C@@H](C)[C@H]1[C@@H](O[C@@H]2O[C@H](CO)[C@@H](O)[C@H](O)[C@H]2O)C[C@H]2[C@@H]3CC=C4C[C@@H](O[C@@H]5O[C@H](CO)[C@@H](O[C@@H]6O[C@@H](C)[C@H](O)[C@@H](O)[C@H]6O)[C@H](O)[C@H]5O[C@@H]5O[C@@H](C)[C@H](O)[C@@H](O)[C@H]5O)CC[C@]4(C)[C@H]3CC[C@]12C` [SPONGIOSIDES A], the Activity in experiment [1] stood at 17.1%; in experiment [2], 30.9%. Also, in experiment [3], the “inhibition (INH)” value was determined as 63.6%.
